SENP8 block-1: human SENP8 protease inhibitors, primary screen, biochemical, fluorescence, Nedd8 protein substrate, uHTS. Sentrin-specific protease 8 (Homo sapiens), Q96LD8. recombinant SENP8. inhibition, % at 20 µM. 0.64% of 360,000 active. AID 602440, 2012; in the data active means inhibition mostly above about 40%, no sharp cut-off; inactive means mostly below about 27%
SENP7 inh: SENP7 protease inhibitors, primary screen, biochemical, luminescence, uHTS; Sentrin-specific protease 7 (Homo sapiens), Q9BQF6; recombinant SENP7, Z-RLRGG-aminoluciferin luminescence, 40 min; inhibition, % at 5 µM; 1.5% of 330,000 active; AID 434973, 2010;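 active means inhibition above about 50% at the single test dose, limit read from the data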;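 further: plate controls were DMSO with enzyme for no effect and no enzyme buffer wells for full effect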
Target sequence (Q9BQF6 706-1050 limits assumed): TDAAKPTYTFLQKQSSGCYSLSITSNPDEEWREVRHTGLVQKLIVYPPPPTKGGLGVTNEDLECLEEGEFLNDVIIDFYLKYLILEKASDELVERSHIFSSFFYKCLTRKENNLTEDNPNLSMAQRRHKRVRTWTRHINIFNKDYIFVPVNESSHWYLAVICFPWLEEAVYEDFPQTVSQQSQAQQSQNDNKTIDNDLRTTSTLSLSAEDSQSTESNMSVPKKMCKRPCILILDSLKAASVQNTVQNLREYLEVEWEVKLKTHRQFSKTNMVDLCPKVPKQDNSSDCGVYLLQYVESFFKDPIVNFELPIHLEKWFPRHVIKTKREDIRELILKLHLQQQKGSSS
SENP1 FRET inh: human SENP1 catalytic domain inhibitors, primary screen, biochemical, FRET, uHTS | recombinant SENP1 catalytic domain, CyPet-SUMO1-YPet FRET cleavage | 0.21% of 360,000 active | inhibition, % at 10 µM | Sentrin-specific protease 1 (Homo sapiens), Q9P0U3;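 active means inhibition at least 30% at 10 µM, raw YFP signal under a set limit, fluorescence ratio 0.5 to 1.5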;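 further: 0% = enzyme with DMSO and 100% = no enzyme wells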
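Test system: human SENP1 catalytic domain; medium: Tris pH 8 buffer plus EDTA, NaCl, BME, BSA, NP40, catalase; incubation: 50 min reaction at room temperature; technique: FRET, CFP and YFP emission; controls: no-enzyme low control and enzyme-plus-DMSO high control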
SENP6 inh: SENP6 protease inhibitors, primary screen, biochemical, luminescence, uHTS | Recombinant SENP6 catalytic domain, aminoluciferin luminescence | 1.8% of 330,000 active | Sentrin-specific protease 6 (Homo sapiens), Q9GZR1 | inhibition, % at 10 µM | AID 2599, 2010;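 active means inhibition above about 50% at the single tested dose, limit read from the data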;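 further: plate controls were DMSO wells with enzyme for no effect and DMSO wells lacking enzyme for full effect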
UCH37 DUB inh: inhibitors of human UCH37 deubiquitinase, primary screen, biochemical, Ub-AMC cleavage, fluorescence; Ubiquitin carboxyl-terminal hydrolase isozyme L5 (Homo sapiens), Q9Y5K5; purified proteasome/UCH37; inhibition, % (concentration not given with the values); 0.33% of 330,000 active; AID 588478, 2011;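 active means mean inhibition over replicate wells above about 20%, limit read from the data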;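 further: 0% = compound-free wells with enzyme and 100% = wells lacking proteasome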
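Schedule: 30 min plus 25 min, room temperature / Material: human UCH37 within purified proteasomes / Technique: AMC fluorescence intensity at 355/460 nm / Buffer or medium: pH 7.4 Tris-HCl (50 mM) with ovalbumin, ATP-MgCl2, DTT / Controls: wells without proteasome as full block, compound-free enzyme plus substrate as uninhibited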
SENP8 block-2: SENP8 protease inhibitors, primary screen, biochemical, luminescence; Sentrin-specific protease 8 (Homo sapiens), Q96LD8; purified SENP8, Z-RLRGG-aminoluciferin cleavage; inhibition, % at 10 µM; 1.2% of 330,000 active; AID 2540, 2010; in the data active means inhibition above about 50%
SENP8 conf: SENP8 protease inhibitors, retest, confirmation, biochemical, luminescence, single concentration; inhibition, % at 12.5 µM; 40% of 6,200 active; Recombinant SENP8, Z-RLRGG-aminoluciferin luminescence, 60 min; shares compounds with SENP7 inh;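 active means mean inhibition across replicates above about 50%, limit read from the data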
SENP6 conf: SENP6 protease inhibitors, confirmation, biochemical, luminescence, single concentration. 58% of 6,200 active. inhibition, % at 12.5 µM. recombinant SENP6, Z-RLRGG-aminoluciferin luminescence. shares compounds with SENP7 inh
SENP7 conf: SENP7 protease inhibitors, retest, confirmation, biochemical, luminescence, single concentration | recombinant SENP7, Z-RLRGG-aminoluciferin luminescence, 40 min | 69% of 6,200 active | shares compounds with SENP7 inh | inhibition, % at 12.5 µM
Casp3 SENP sel: caspase-3 protease inhibitors, confirmation, selectivity assay for SENP inhibitor project, biochemical, single concentration; shares compounds with SENP7 inh; purified caspase-3, Z-DEVD-aminoluciferin luminescence, 60 min; inhibition, % at 12.5 µM; 60% of 6,200 active; AID 488918, 2010;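 active means mean inhibition above about 50%, limit read from the data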;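 further: plate controls were enzyme with DMSO for no effect and wells without caspase-3 for full effect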
SENP luc ctr: interferes with luciferase luminescence in SENP counter-screen. shares compounds with SENP7 inh. inhibition, % at 12.5 µM. 39% of 6,200 active. Pre-incubated SENP8/Z-RLRGG-aminoluciferin, luciferase luminescence interference;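 active means mean inhibition above about 50% when retested at one dose, limit read from the data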;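 further: plate controls were DMSO wells with completed reaction for no effect and substrate without enzyme for full effect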
The depositor's hits bear a star. Only some compounds are listed: those with a hit (about 2.6% of all), similar ones and a draw of the others.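 How the source made its calls, unless noted: active means mean inhibition above about 50% in the one-dose retest (limit read from the data); inactive means the rest.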

`CN(C)c1ccc(/C=N\Nc2ccccn2)cc1` gave SENP8 block-1 -172, SENP7 inh 54*, SENP1 FRET inh -5, SENP6 inh 68*, SENP8 block-2 34, SENP8 conf 58*, SENP6 conf 57*, SENP7 conf 86*, Casp3 SENP sel 68* and SENP luc ctr 28.
`CCOc1ccc(NC(=O)Nc2cccs2)cc1` gave SENP8 block-1 27, SENP7 inh 73*, SENP1 FRET inh 1, SENP6 inh 27, UCH37 DUB inh 3, SENP8 block-2 67*, SENP8 conf -18, SENP6 conf 72*, SENP7 conf 95*, Casp3 SENP sel 85* and SENP luc ctr 82*.
`COc1cc(NC(=O)c2ccccc2-n2cnnn2)cc(OC)c1` gave SENP8 block-1 17, SENP7 inh -3, SENP1 FRET inh 2, SENP6 inh -1, UCH37 DUB inh -1 and SENP8 block-2 6.
For O=C(CNC(=O)c1ccccc1Cl)NN=C/C=C/c1ccccc1 the results were UCH37 DUB inh 1.
Screening O=S(=O)(O)c1cccc(N=Nc2c(O)ccc3ccccc23)c1 returned SENP8 block-1 24, SENP7 inh 92*, SENP1 FRET inh 13, SENP6 inh 99*, UCH37 DUB inh 22*, SENP8 block-2 94*, SENP8 conf 98*, SENP6 conf 99*, SENP7 conf 102*, Casp3 SENP sel 97* and SENP luc ctr 96*.
`Cn1cc(C(=O)c2ccc(Cl)cc2Cl)cc1C(=O)NN=C(N)COc1ccc(Cl)cc1Cl` gave UCH37 DUB inh -1.
For Cc1ccc(-n2ncc3c2ncn2c(C)nnc32)cc1C the results were SENP8 block-1 -246, SENP7 inh -9, SENP1 FRET inh 3, SENP6 inh 54*, UCH37 DUB inh -2, SENP8 block-2 47, SENP8 conf 50, SENP6 conf 45, SENP7 conf 73*, Casp3 SENP sel 76* and SENP luc ctr 13.
`O=C(Nc1cc(Cl)ccc1Cl)c1noc2c1CCCC2` gave SENP8 block-1 19, SENP7 inh 0, SENP1 FRET inh 2, SENP6 inh -11, UCH37 DUB inh 5 and SENP8 block-2 3.
`COc1ccccc1/C=C/C(=O)NCC(=O)NN=Cc1cccnc1` gave UCH37 DUB inh -13.
For CCOC(=O)N/N=C/c1c(C)nn(-c2ccccc2Cl)c1Cl the results were SENP8 block-1 12, SENP7 inh 6, SENP1 FRET inh 2, SENP6 inh -7 and SENP8 block-2 -4.
